Active and inactive are the calls of the source. No cut-off for these calls is given here.
How the values were obtained:
[1] = molecular target: T1, Toll-like receptor 8 (Homo sapiens) (UniProt Q9NR97); test: Inhibition of human TLR8 expressed in HEK293 cells assessed as reduction in TNFalpha-induced NFkappaB production incubated for 16 hrs by quanti-blue SEAP assay; format: cell-based
T1 sequence (whole entry): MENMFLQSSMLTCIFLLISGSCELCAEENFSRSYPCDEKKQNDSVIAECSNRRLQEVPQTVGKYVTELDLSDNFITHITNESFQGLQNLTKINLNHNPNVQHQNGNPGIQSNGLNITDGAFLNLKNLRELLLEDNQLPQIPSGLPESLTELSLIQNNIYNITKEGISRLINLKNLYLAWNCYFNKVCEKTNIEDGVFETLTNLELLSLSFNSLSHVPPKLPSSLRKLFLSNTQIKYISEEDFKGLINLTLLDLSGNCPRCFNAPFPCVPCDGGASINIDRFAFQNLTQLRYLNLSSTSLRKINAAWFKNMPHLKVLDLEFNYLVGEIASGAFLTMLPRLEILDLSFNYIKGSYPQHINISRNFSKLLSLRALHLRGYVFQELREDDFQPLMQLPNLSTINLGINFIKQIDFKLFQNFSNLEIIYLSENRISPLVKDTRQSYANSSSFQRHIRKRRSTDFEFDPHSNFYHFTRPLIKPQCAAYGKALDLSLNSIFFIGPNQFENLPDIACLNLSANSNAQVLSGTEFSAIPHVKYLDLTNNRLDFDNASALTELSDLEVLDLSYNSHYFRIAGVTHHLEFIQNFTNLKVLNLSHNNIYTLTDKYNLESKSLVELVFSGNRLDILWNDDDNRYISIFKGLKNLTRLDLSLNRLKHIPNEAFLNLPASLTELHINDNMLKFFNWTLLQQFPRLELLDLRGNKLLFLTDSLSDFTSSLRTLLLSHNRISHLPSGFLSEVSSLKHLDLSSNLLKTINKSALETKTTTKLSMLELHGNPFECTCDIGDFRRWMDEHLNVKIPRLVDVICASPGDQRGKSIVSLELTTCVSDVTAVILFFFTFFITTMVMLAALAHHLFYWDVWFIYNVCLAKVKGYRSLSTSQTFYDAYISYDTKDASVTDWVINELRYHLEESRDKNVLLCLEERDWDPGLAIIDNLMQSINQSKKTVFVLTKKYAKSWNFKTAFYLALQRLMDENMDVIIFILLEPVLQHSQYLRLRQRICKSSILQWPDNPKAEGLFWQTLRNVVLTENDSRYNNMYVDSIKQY
Summary of the method: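 HEK 293 hTLR8 SEAP reporter cells were stimulated with recombinant hTNF-α and incubated with compound for 16 h. SEAP absorbance was read at 620 nm and compared with 50% DMSO-treated and untreated wells.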

THP-1 [2] = test: Cytotoxicity against human THP1 cells transfected with human TLR7/8 assessed as reduction in cell viability at 0.5 to 20 uM incubated for 16 hrs by WST-1 assay; format: cell-based; details: thp-1, 16 h
Toll-like receptor 8 = molecular target: T2, Toll-like receptor 8 (Homo sapiens, UniProt Q9NR97); test: Inhibition of human TLR8 expressed in HEK293 cells assessed as reduction in R848-induced NFkappaB production incubated for 16 hrs by quanti-blue SEAP assay; format: cell-based
T2 sequence (Q9NR97 whole entry): T1 sequence (whole entry)
Summary of the method: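 HEK 293-Blue cells stably expressing hTLR7 or hTLR8 with an inducible SEAP reporter were incubated 16 h with compound under 1 µg/mL R848 stimulation. SEAP was read at 620 nm. Data were normalized to the R848 control, and IC50 was taken from concentration-response curves. […] Mean ± s.d., n = 3 independent experiments.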

HEK293 = test: Cytotoxicity against human HEK293 cells transfected with human TLR7 assessed as reduction in cell viability at 100 uM incubated for 16 hrs by WST-1 assay; format: cell-based; details: hek293, 16 h
[3] = molecular target: T1, Toll-like receptor 8 (Homo sapiens); test: Inhibition of human TLR8 expressed in HEK293 cells assessed as reduction in TNFalpha production incubated for 24 hrs by ELISA; format: cell-based
THP-1 [4] = test: Inhibition of IFN mediated immune response in human THP1 cells assessed as inhibition of G3-YSD-induced cGAS signalling pathway at 0.5 to 5 uM incubated for 16 hrs by luciferase assay; format: functional, cell-based
Summary of the method: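 THP1-Dual monocytes carrying Lucia luciferase and SEAP reporters were stimulated with 3p-hpRNA (RIG-I agonist) or Y-form dsDNA G3-YSD (cGAS agonist), with or without compound. Secreted Lucia luciferase luminescence was measured as the type I IFN read-out. Mean ± s.d., n = 3 independent experiments.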

[5] = molecular target: T1, Toll-like receptor 8 (Homo sapiens); test: Inhibition of human TLR8 expressed in HEK293 cells assessed as reduction in ssRNA-induced NFkappaB production at 5 uM incubated for 16 hrs by quanti-blue SEAP assay; format: cell-based
Summary of the method: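 HEK 293 hTLR8 SEAP reporter cells were stimulated with ssRNA (ssRNA-Lyo-40) and incubated with compound for 16 h. Data were normalized as (raw − untreated)/(ligand + solvent − untreated), with ligand + solvent set as 100%. Mean ± s.d., n = 3 independent experiments.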

[6] = molecular target: T1, Toll-like receptor 8 (Homo sapiens); test: Inhibition of human TLR8 expressed in HEK293 cells assessed as reduction in R848-induced NFkappaB production at 0.5 uM incubated for 16 hrs by quanti-blue SEAP assay; format: cell-based

**Q.** What does the source list for `O=[N+]([O-])c1c(I)cccc1Oc1ccc(-c2nnco2)cc1`?
**A.** inhibition [1]: Active; Activity (THP-1 [2]): Non-Toxic; IC50 (Toll-like receptor 8): 0.3 µM; Activity (HEK293): Toxic; inhibition [3]: Active; inhibition (THP-1 [4]): inactive; inhibition [5]: Active

**Q.** Which inhibition [1] does the source give for `O=C(Nc1ccc(Oc2cncc(C(F)(F)F)c2)cc1)c1c(F)cccc1Cl` here?
**A.** Its inhibition is “Active”.

**Q.** And the Activity (THP-1 [2])?
**A.** Its Activity is “Non-Toxic”.

**Q.** And the IC50 (Toll-like receptor 8)?
**A.** Its IC50 is 2.87 µM.

**Q.** And the Activity (HEK293)?
**A.** The Activity was “Toxic”.

**Q.** What about the inhibition [3] of the same compound?
**A.** Its inhibition is “Active”.

**Q.** What about the inhibition [6] of the same compound?
**A.** Its inhibition is “inactive”.

**Q.** And the inhibition (THP-1 [4])?
**A.** The inhibition was “inactive”.

**Q.** What about the inhibition [5] of the same compound?
**A.** Its inhibition is “inactive”.

**Q.** How did the IC50 (Toll-like receptor 8) turn out when `O=C(Nc1ccc(Oc2cc(C(F)(F)F)cc(C(F)(F)F)c2)cc1)c1c(F)cccc1Cl` was run?
**A.** Its IC50 is 1.64 µM.

**Q.** With `O=C(Nc1ccc(Oc2cc(C(F)(F)F)cc(C(F)(F)F)c2)cc1)c1c(F)cccc1I` as the compound, how does the inhibition [1] read?
**A.** Its inhibition is “Active”.

**Q.** And the Activity (THP-1 [2])?
**A.** Its Activity is “Non-Toxic”.

**Q.** What about the IC50 (Toll-like receptor 8) of the same compound?
**A.** Its IC50 is 1.04 µM.

**Q.** What about the Activity (HEK293) of the same compound?
**A.** The Activity was “Toxic”.

**Q.** And the inhibition [3]?
**A.** Its inhibition is “Active”.

**Q.** What about the inhibition [6] of the same compound?
**A.** The inhibition was “inactive”.

**Q.** What about the inhibition (THP-1 [4]) of the same compound?
**A.** Its inhibition is “inactive”.

**Q.** And the inhibition [5]?
**A.** The inhibition was “inactive”.
